Experimental data as given in the M2OR odorant receptor database.

Tested on: T1, O5AN1
T1 sequence (whole entry): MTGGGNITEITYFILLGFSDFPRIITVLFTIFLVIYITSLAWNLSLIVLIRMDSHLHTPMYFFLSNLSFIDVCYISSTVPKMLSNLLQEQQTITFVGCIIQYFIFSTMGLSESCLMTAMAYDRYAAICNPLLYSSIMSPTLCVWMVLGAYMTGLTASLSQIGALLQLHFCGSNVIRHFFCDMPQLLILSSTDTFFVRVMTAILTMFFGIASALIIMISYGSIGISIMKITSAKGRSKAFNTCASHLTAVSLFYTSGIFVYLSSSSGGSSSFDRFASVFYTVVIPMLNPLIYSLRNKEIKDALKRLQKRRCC
Conditions: stereoisomer not certain
Summary of the method: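 Values were gathered from published papers (main text and supplementary material), with extra details requested from the original authors when needed, and checked for typos and inconsistencies. Each receptor–molecule pair is called responsive (active) if the original authors judged the measured signal statistically different from baseline, and non-responsive (inactive) otherwise. Assay methods varied by source, often transient mammalian cell-line luciferase assays. Recorded details include cell line, G-protein, co-transfected protein and tags.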

## O=C1CCCCCC=CCCCCCCCCO1
  odorant receptor agonist call: inactive
